Laboratory results published in ChEMBL document CHEMBL1777715, “Orally active aminopyridines as inhibitors of tetrameric fructose-1,6-bisphosphatase” (Bioorg Med Chem Lett, 2011).
Converted amounts (≈) assume the structure as drawn.

What was measured:
[1] = target: T1, Fructose-1,6-bisphosphatase 1 (Homo sapiens, UniProt P09467); experiment: Inhibition of human liver fructose-1,6-bisphosphatase
T1 sequence (P09467 whole entry): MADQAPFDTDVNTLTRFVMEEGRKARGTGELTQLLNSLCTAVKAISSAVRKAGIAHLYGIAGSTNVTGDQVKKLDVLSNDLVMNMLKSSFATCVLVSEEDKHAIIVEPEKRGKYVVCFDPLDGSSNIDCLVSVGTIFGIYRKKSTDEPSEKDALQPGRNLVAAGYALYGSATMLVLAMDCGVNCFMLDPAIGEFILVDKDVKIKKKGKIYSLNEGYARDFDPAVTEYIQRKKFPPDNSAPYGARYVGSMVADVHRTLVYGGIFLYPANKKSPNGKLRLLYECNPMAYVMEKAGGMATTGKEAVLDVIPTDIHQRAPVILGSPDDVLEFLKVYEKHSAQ

[2] = target: T2, Fructose-1,6-bisphosphatase 1 (Mus musculus, UniProt Q9QXD6); experiment: Inhibition of mouse liver fructose-1,6-bisphosphatase
T2 sequence (Q9QXD6 whole entry): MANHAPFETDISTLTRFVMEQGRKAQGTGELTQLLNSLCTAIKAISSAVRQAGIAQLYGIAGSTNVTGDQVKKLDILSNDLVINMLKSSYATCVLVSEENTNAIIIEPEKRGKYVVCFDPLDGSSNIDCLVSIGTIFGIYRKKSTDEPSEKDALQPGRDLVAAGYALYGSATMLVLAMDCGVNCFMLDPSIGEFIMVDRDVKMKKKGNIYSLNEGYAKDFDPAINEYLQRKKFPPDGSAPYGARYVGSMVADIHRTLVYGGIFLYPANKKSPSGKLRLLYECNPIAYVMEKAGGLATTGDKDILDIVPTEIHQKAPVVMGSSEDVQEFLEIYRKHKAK

Hepatocyte = experiment: Reduction of glucose production in mouse hepatocytes after 6 hrs by glucose oxidase assay; type: functional, cell-based
Method in brief: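 Primary mouse hepatocytes (25,000 cells/well) were grown 24 h at 37 °C in DMEM with 10% FBS. They were then starved 24 h in glucose-free RPMI with 1% FBS to deplete glycogen and washed with PBS. Cells were exposed to inhibitor for 6 h at 37 °C in PBS with 0.1% BSA, 20 mM lactate and 2 mM pyruvate. Glucose released into the supernatant was measured by glucose oxidase (Amplex Red).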

Salmonella typhimurium [3] = experiment: Genotoxicity in Salmonella Typhimurium TA98 assessed as fold increase of mutant colonies measured after metabolic activation by Ames test; type: toxicity, organism-based; settings: salmonella enterica subsp. enterica serovar typhimurium
Method in brief: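 AMES microsuspension format run across five Salmonella typhimurium tester strains. Read-out is the increase in revertant colony number (mutation frequency) of treated relative to untreated control.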

Salmonella typhimurium [4] = experiment: Genotoxicity in Salmonella Typhimurium TA98 assessed as induction of mutant colonies measured after metabolic activation by Ames test; type: toxicity, organism-based; settings: salmonella enterica subsp. enterica serovar typhimurium
Method in brief: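 Ames microsuspension format. Treated cultures were compared with untreated controls across five Salmonella typhimurium tester strains. Read-out was the increase in revertant colony number, taken as mutation frequency.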

[5] = Intrinsic clearance in mouse microsomes; type: ADME, Microsome
[6] = Solubility of the compound; type: physicochemical
[7] = Plasma concentration in mouse after 6 hrs; type: ADME, cell-free
[8] = Ratio of drug level in liver to plasma in mouse; type: ADME, tissue-based
Mus musculus [9] = experiment: Antidiabetic activity in db/db C57BLKS mouse assessed as reduction of plasma glucose level at 100 mg/kg, po administered 4 hrs after food removal measured after 6 hrs postdose relative to control; type: functional; design: scale not given: the % may be the effect or the level left
Method in brief: (§1)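 Fifteen-week-old male C57BLKS db/db mice were kept under controlled feeding and block-randomized on baseline blood glucose and body weight. They received a single oral dose at 4 mL/kg in 0.5% Tween 80 / 0.5% hydroxyethylcellulose 4 h after morning food removal. Blood glucose was read from tail-tip blood with a handheld meter at 0, +2, +4 and +6 h. Data are mean ± SEM; percent change is versus vehicle.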

Mus musculus [10] = experiment: Antidiabetic activity in db/db C57BLKS mouse assessed as reduction of liver glycogen level at 100 mg/kg, po administered 4 hrs after food removal measured after 6 hrs postdose relative to control; type: functional; design: scale not given: the % may be the effect or the level left
Method in brief: (§2)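 Male db/db mice on C57BLKS background, 15 weeks old, kept under controlled feeding and block-randomized on blood glucose and body weight. Dosed orally 4 h after morning food removal at 4 mL/kg in vehicle (0.5% Tween 80, 0.5% hydroxyethylcellulose). Liver glycogen was taken 6 h post-dose and compared with vehicle-treated mice.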

Mus musculus [11] = experiment: Antidiabetic activity in db/db C57BLKS mouse assessed as reduction of plasma glucose level at 100 mg/kg, po administered 4 hrs after food removal measured after 2 hrs postdose (Rbv = 22.73 +/- 0.73 mM); type: functional; method in brief: as §1
Mus musculus [12] = experiment: Antidiabetic activity in db/db C57BLKS mouse assessed as reduction of plasma glucose level at 100 mg/kg, po administered 4 hrs after food removal measured after 4 hrs postdose (Rbv = 26.58 +/- 1.09 mM); type: functional; method in brief: as §1
Mus musculus [13] = experiment: Antidiabetic activity in db/db C57BLKS mouse assessed as reduction of plasma glucose level at 100 mg/kg, po administered 4 hrs after food removal measured after 6 hrs postdose (Rbv = 23.84 +/- 0.98 mM); type: functional; method in brief: as §1
Mus musculus [14] = experiment: Hepatotoxicity in db/db C57BLKS mouse assessed as changes in normal appearance at 100 mg/kg, po; type: toxicity, organism-based; design: dose 100 mg/kg, route oral; settings: in vivo
Method in brief: (§3)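 After a single oral dose in 15-week-old male db/db (C57BLKS) mice, livers were inspected for colour and hypertrophy, and liver weight was compared with vehicle-treated mice.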

[15] = Intrinsic clearance in human microsomes; type: ADME, Microsome
[16] = Metabolic stability in human microsomes; type: ADME, Microsome
[17] = Metabolic stability in mouse microsomes; type: ADME, Microsome
Mus musculus [18] = experiment: Antidiabetic activity in db/db C57BLKS mouse assessed as reduction of plasma glucose level at 200 mg/kg, po administered 4 hrs after food removal measured after 6 hrs postdose relative to control; type: functional; design: scale not given: the % may be the effect or the level left; method in brief: as §1
Mus musculus [19] = experiment: Antidiabetic activity in db/db C57BLKS mouse assessed as increase of liver glycogen level at 200 mg/kg, po administered 4 hrs after food removal measured after 6 hrs postdose relative to control; type: functional; method in brief: as §2
Mus musculus [20] = experiment: Antidiabetic activity in db/db C57BLKS mouse assessed as reduction of plasma glucose level at 200 mg/kg, po administered 4 hrs after food removal measured after 2 hrs postdose (Rbv = 22.73 +/- 0.73 mM); type: functional; method in brief: as §1
Mus musculus [21] = experiment: Antidiabetic activity in db/db C57BLKS mouse assessed as reduction of plasma glucose level at 200 mg/kg, po administered 4 hrs after food removal measured after 4 hrs postdose (Rbv = 26.58 +/- 1.09 mM); type: functional; method in brief: as §1
Mus musculus [22] = experiment: Antidiabetic activity in db/db C57BLKS mouse assessed as reduction of plasma glucose level at 200 mg/kg, po administered 4 hrs after food removal measured after 6 hrs postdose (Rbv = 23.84 +/- 0.98 mM); type: functional; method in brief: as §1
Mus musculus [23] = experiment: Hepatotoxicity in db/db C57BLKS mouse assessed as changes in normal appearance at 200 mg/kg, po; type: toxicity, organism-based; design: dose 200 mg/kg, route oral; settings: in vivo; method in brief: as §3

COCCc1sc(S(=O)(=O)NC(=O)Nc2cc(Br)cc3[nH]ncc23)cc1C
IC50 [1]: 0.14 µM | IC50 [2]: 1.7 µM | EC50 (Hepatocyte): 6.1 µM | fold change (FC) (Salmonella typhimurium [3]): > 2

COCCc1sc(S(=O)(=O)NC(=O)Nc2cc(Br)cc3nccn23)cc1C
IC50 [1]: 0.82 µM | IC50 [2]: 8 µM | EC50 (Hepatocyte): 51 µM | Activity (Salmonella typhimurium [4]): Non-toxic

COCCc1sc(S(=O)(=O)NC(=O)Nc2cc(Br)cc(N)n2)cc1C
IC50 [1]: 0.13 µM | IC50 [2]: 1.5 µM | EC50 (Hepatocyte): 8 µM | Activity (Salmonella typhimurium [4]): Toxic

COCCc1sc(S(=O)(=O)NC(=O)Nc2cc(C(F)(F)F)c(F)c(N)n2)cc1C
microsomal CLint [5]: 12.1 µL/min/mg | solubility [6]: 530 µg/mL (≈ 1160 µM) | concentration at 6 h [7]: 4090 ng/mL | Kp [8]: 17.4 | Activity (Mus musculus [9]): 31% | Activity (Mus musculus [10]): 18% | Plasma glucose level (Mus musculus [11]): 26.99 mM | Plasma glucose level (Mus musculus [12]): 19.04 mM | Plasma glucose level (Mus musculus [13]): 16.24 mM | Activity (Mus musculus [14]): Non-toxic | IC50 [1]: 0.6 µM | IC50 [2]: 3.5 µM | EC50 (Hepatocyte): 8.9 µM | microsomal CLint [15]: 10 µL/min/mg

CC(=O)OCCc1sc(S(=O)(=O)NC(=O)Nc2cc(C(F)(F)F)c(F)c(N)n2)cc1C
Stability [16]: Unstable | Stability [17]: Unstable | solubility [6]: 160 µg/mL (≈ 330 µM) | Activity (Mus musculus [18]): 16% | Activity (Mus musculus [19]): 21% | Activity (Mus musculus [20]): 27.59 mM | Activity (Mus musculus [21]): 23.31 mM | Activity (Mus musculus [22]): 20.09 mM | Activity (Mus musculus [23]): Non-toxic | IC50 [2]: 3.5 µM | EC50 (Hepatocyte): 2.7 µM

COCCc1sc(S(=O)(=O)NC(=O)Nc2cc(C(F)(F)F)cc(C)n2)cc1C
microsomal CLint [5]: 31 µL/min/mg | solubility [6]: > 490 µg/mL | concentration at 6 h [7]: 2790 ng/mL | Kp [8]: 10.5 | Activity (Mus musculus [9]): 38% | Activity (Mus musculus [10]): 33% | Plasma glucose level (Mus musculus [11]): 21.91 mM | Plasma glucose level (Mus musculus [12]): 16.6 mM | Plasma glucose level (Mus musculus [13]): 14.64 mM | Activity (Mus musculus [14]): Non-toxic | IC50 [2]: 7 µM | EC50 (Hepatocyte): 5.9 µM

Cc1cc(C(F)(F)F)cc(NC(=O)NS(=O)(=O)c2cc(C)c(CCO)s2)n1
microsomal CLint [5]: 10 µL/min/mg | solubility [6]: > 570 µg/mL | concentration at 6 h [7]: 6800 ng/mL | Kp [8]: 8.9 | Activity (Mus musculus [9]): 36% | Activity (Mus musculus [10]): 8% | Plasma glucose level (Mus musculus [11]): 23.68 mM | Plasma glucose level (Mus musculus [12]): 18.86 mM | Plasma glucose level (Mus musculus [13]): 16.79 mM | Activity (Mus musculus [14]): Non-toxic | IC50 [1]: 0.35 µM | IC50 [2]: 4 µM | EC50 (Hepatocyte): 8.3 µM | microsomal CLint [15]: 28 µL/min/mg

CC(=O)OCCc1sc(S(=O)(=O)NC(=O)Nc2cc(C(F)(F)F)cc(C)n2)cc1C
Stability [16]: Unstable | Stability [17]: Unstable | solubility [6]: > 620 µg/mL | Activity (Mus musculus [9]): 29% | Activity (Mus musculus [10]): 5% | Plasma glucose level (Mus musculus [11]): 24.66 mM | Plasma glucose level (Mus musculus [12]): 18.76 mM | Plasma glucose level (Mus musculus [13]): 14.95 mM | Activity (Mus musculus [14]): Non-toxic | IC50 [1]: 0.52 µM | IC50 [2]: 7.3 µM | EC50 (Hepatocyte): 5.1 µM

CCOC(=O)[C@H](C)NP(=O)(N[C@@H](C)C(=O)OCC)c1ccc(-c2nc(N)sc2CC(C)C)o1
Activity (Mus musculus [18]): 22% | Activity (Mus musculus [20]): 29.59 mM | Activity (Mus musculus [21]): 21.25 mM | Activity (Mus musculus [22]): 18.61 mM
